From ChEMBL document CHEMBL5724801, “EUbOPEN Chemogenomics Library - Multiplex” (2024)
Several values for one entry are separate records, joined by “and”; a condition that tells them apart may be missing. Equal entries are not always repeated.

Each compound was assayed on Fibroblast (assay: Multiplex assay against human fibroblast). Details: 12 h, 1 µM, compound concentration 1 uM.
Type: toxicity, cell-based
In short: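 On a CQ1 microscope at 37°C and 5% CO2, live cells were imaged after compound addition. They had been stained at seeding with Hoechst33342, BioTracker Green Microtubule Cytoskeleton Dye, MitoTracker Red and Annexin V Alexa Fluor 680. CellPathfinder machine-learning gating assigned cells to Hoechst high-intensity objects or normal cells, normal cells to healthy, pyknosed or fragmented nuclei, and pyknosed cells to mitotic or apoptotic. Tubulin, mitochondrial-mass and membrane-permeability phenotypes are per cents of healthy-nucleus cells.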
For OCCCNc1cc(-c2ccnc(Nc3cccc(Cl)c3)n2)ccn1, the “Population Apoptotic (%)” value was 58% and 50%, the “Population Fragmented Nuclei (%)” value was 15% and 21% and the “Population Healthy Nuclei (%)” value was 66% and 53%. The “Population Hoechst High Intensity Objects (%)” value was 4% and 6%, the “Population Membrane Permeable-Phenotype (%)” value was 0% and 5% and the “Population Mitochondria Different-Phenotype (%)” value was 9% and 13%. The “Population Mitotic Cells (%)” value was 41% and 50%, the “Population Normal (%)” value was 95% and 93% and the “Population Pyknosed Nuclei (%)” value was 18% and 24%. The “Population Tubulin-Different-Phenotype (%)” value was 52% and 47% and the “Total Cell Count” value was 139 and 138. In the case of CCCCCC(O)/C=C/[C@H]1C(=O)CC(O)C1C/C=C\CCCC(=O)O (some centres undefined), the “Population Apoptotic (%)” value is reported as 52% and 50%, the “Population Fragmented Nuclei (%)” value is reported as 24% and 40% and the “Population Healthy Nuclei (%)” value is reported as 65% and 41%. For the same compound, the “Population Hoechst High Intensity Objects (%)” value was 1% and 2%, the “Population Membrane Permeable-Phenotype (%)” value was 0% and 7% and the “Population Mitotic Cells (%)” value was 47% and 50%. The “Population Normal (%)” value was 98% and 97%, the “Population Pyknosed Nuclei (%)” value was 10% and 18% and the “Population Tubulin-Different-Phenotype (%)” value was 19% and 52%. For the same compound, the “Total Cell Count” value was 172 and 169.

Same assay, conditions: 12 h, 10 µM, compound concentration 10 uM
With OCCCNc1cc(-c2ccnc(Nc3cccc(Cl)c3)n2)ccn1 the “Population Apoptotic (%)” value was 61% and 52%, the “Population Fragmented Nuclei (%)” value was 38% and 65% and the “Population Healthy Nuclei (%)” value was 44% and 24%. The “Population Hoechst High Intensity Objects (%)” value was 10% and 6%, the “Population Membrane Permeable-Phenotype (%)” value was 9% and 20% and the “Population Mitochondria Different-Phenotype (%)” value was 25% and 11%. The “Population Mitotic Cells (%)” value was 38% and 47%, the “Population Normal (%)” value was 89% and 93% and the “Population Pyknosed Nuclei (%)” value was 17% and 9%. For the same compound, the “Population Tubulin-Different-Phenotype (%)” value was 88% and 84% and the “Total Cell Count” value was 136 and 227. For CCCCCC(O)/C=C/[C@H]1C(=O)CC(O)C1C/C=C\CCCC(=O)O (some centres undefined), the “Population Apoptotic (%)” value was 42% and 34%, the “Population Fragmented Nuclei (%)” value was 16% and 20% and the “Population Healthy Nuclei (%)” value was 69% and 56%. The “Population Hoechst High Intensity Objects (%)” value was 0% and 2%, the “Population Membrane Permeable-Phenotype (%)” value was 0% and 3% and the “Population Mitochondria Different-Phenotype (%)” value was 1% and 7%. The “Population Mitotic Cells (%)” value was 57% and 65%, the “Population Normal (%)” value was 99% and 97% and the “Population Pyknosed Nuclei (%)” value was 13% and 23%. The “Population Tubulin-Different-Phenotype (%)” value was 16% and 41% and the “Total Cell Count” value was 139 and 101.

Same assay, conditions: 24 h, 1 µM, compound concentration 1 uM
In the case of OCCCNc1cc(-c2ccnc(Nc3cccc(Cl)c3)n2)ccn1, the “Population Apoptotic (%)” value is reported as 56% and 46%, the “Population Fragmented Nuclei (%)” value is reported as 16% and 29% and the “Population Healthy Nuclei (%)” value is reported as 65% and 48%. For the same compound, the “Population Hoechst High Intensity Objects (%)” value was 2% and 3%, the “Population Membrane Permeable-Phenotype (%)” value was 1% and 6% and the “Population Mitochondria Different-Phenotype (%)” value was 20% and 10%. For the same compound, the “Population Mitotic Cells (%)” value was 43% and 53%, the “Population Normal (%)” value was 97% and 96% and the “Population Pyknosed Nuclei (%)” value was 17% and 22%. For the same compound, the “Population Tubulin-Different-Phenotype (%)” value was 60% and 55% and the “Total Cell Count” value was 136 and 139. For CCCCCC(O)/C=C/[C@H]1C(=O)CC(O)C1C/C=C\CCCC(=O)O (some centres undefined), the “Population Apoptotic (%)” value was 35% and 50%, the “Population Fragmented Nuclei (%)” value was 20% and 41% and the “Population Healthy Nuclei (%)” value was 70% and 50%. For the same compound, the “Population Hoechst High Intensity Objects (%)” value was 0% and 1%, the “Population Membrane Permeable-Phenotype (%)” value was 0% and 4% and the “Population Mitochondria Different-Phenotype (%)” value was 2% and 10%. The “Population Mitotic Cells (%)” value was 64% and 50%, the “Population Normal (%)” value was 99% and 98% and the “Population Pyknosed Nuclei (%)” value was 8%. The “Population Tubulin-Different-Phenotype (%)” value was 21% and 47% and the “Total Cell Count” value was 169 and 184.

Same assay, conditions: 24 h, 10 µM, compound concentration 10 uM
For OCCCNc1cc(-c2ccnc(Nc3cccc(Cl)c3)n2)ccn1, the “Population Apoptotic (%)” value was 80%, the “Population Fragmented Nuclei (%)” value was 36% and 63% and the “Population Healthy Nuclei (%)” value was 42% and 27%. The “Population Hoechst High Intensity Objects (%)” value was 11% and 6%, the “Population Membrane Permeable-Phenotype (%)” value was 7% and 12% and the “Population Mitotic Cells (%)” value was 20%. For the same compound, the “Population Normal (%)” value was 88% and 93%, the “Population Pyknosed Nuclei (%)” value was 20% and 9% and the “Population Tubulin-Different-Phenotype (%)” value was 86% and 80%. For the same compound, the “Total Cell Count” value was 138 and 218. For CCCCCC(O)/C=C/[C@H]1C(=O)CC(O)C1C/C=C\CCCC(=O)O (some centres undefined), the “Population Apoptotic (%)” value was 61% and 33%, the “Population Fragmented Nuclei (%)” value was 17% and 18% and the “Population Healthy Nuclei (%)” value was 72% and 59%. The “Population Hoechst High Intensity Objects (%)” value was 2% and 4%, the “Population Membrane Permeable-Phenotype (%)” value was 1% and 3% and the “Population Mitochondria Different-Phenotype (%)” value was 3% and 1%. The “Population Mitotic Cells (%)” value was 38% and 66%, the “Population Normal (%)” value was 97% and 95% and the “Population Pyknosed Nuclei (%)” value was 9% and 21%. The “Population Tubulin-Different-Phenotype (%)” value was 21% and 29% and the “Total Cell Count” value was 138 and 101.

Same assay, conditions: 48 h, 1 µM, compound concentration 1 uM
OCCCNc1cc(-c2ccnc(Nc3cccc(Cl)c3)n2)ccn1 was tested, and the “Population Apoptotic (%)” value was 46% and 37%, the “Population Fragmented Nuclei (%)” value was 27% and 36% and the “Population Healthy Nuclei (%)” value was 47% and 30%. The “Population Hoechst High Intensity Objects (%)” value was 8% and 7%, the “Population Membrane Permeable-Phenotype (%)” value was 1% and 5% and the “Population Mitochondria Different-Phenotype (%)” value was 20% and 24%. The “Population Mitotic Cells (%)” value was 53% and 62%, the “Population Normal (%)” value was 91% and 92% and the “Population Pyknosed Nuclei (%)” value was 25% and 32%. The “Population Tubulin-Different-Phenotype (%)” value was 66% and 45% and the “Total Cell Count” value was 136 and 132. With CCCCCC(O)/C=C/[C@H]1C(=O)CC(O)C1C/C=C\CCCC(=O)O (some centres undefined) the “Population Apoptotic (%)” value was 50% and 30%, the “Population Fragmented Nuclei (%)” value was 27% and 47% and the “Population Healthy Nuclei (%)” value was 66% and 46%. The “Population Hoechst High Intensity Objects (%)” value was 3% and 2%, the “Population Membrane Permeable-Phenotype (%)” value was 0% and 3% and the “Population Mitochondria Different-Phenotype (%)” value was 2% and 7%. For the same compound, the “Population Mitotic Cells (%)” value was 50% and 70%, the “Population Normal (%)” value was 96% and 97% and the “Population Pyknosed Nuclei (%)” value was 5%. For the same compound, the “Population Tubulin-Different-Phenotype (%)” value was 19% and 42% and the “Total Cell Count” value was 175 and 186.

Same assay, conditions: 48 h, 10 µM, compound concentration 10 uM
OCCCNc1cc(-c2ccnc(Nc3cccc(Cl)c3)n2)ccn1 was tested, and the “Population Apoptotic (%)” value was 91% and 85%, the “Population Fragmented Nuclei (%)” value was 39% and 58% and the “Population Healthy Nuclei (%)” value was 39% and 30%. For the same compound, the “Population Hoechst High Intensity Objects (%)” value was 14% and 6%, the “Population Membrane Permeable-Phenotype (%)” value was 15% and 20% and the “Population Mitochondria Different-Phenotype (%)” value was 42% and 20%. The “Population Mitotic Cells (%)” value was 8% and 14%, the “Population Normal (%)” value was 85% and 93% and the “Population Pyknosed Nuclei (%)” value was 21% and 11%. For the same compound, the “Population Tubulin-Different-Phenotype (%)” value was 77% and 64% and the “Total Cell Count” value was 134 and 192. For CCCCCC(O)/C=C/[C@H]1C(=O)CC(O)C1C/C=C\CCCC(=O)O (some centres undefined), the “Population Apoptotic (%)” value was 63% and 33%, the “Population Fragmented Nuclei (%)” value was 17% and 30% and the “Population Healthy Nuclei (%)” value was 74% and 61%. For the same compound, the “Population Hoechst High Intensity Objects (%)” value was 4% and 0%, the “Population Membrane Permeable-Phenotype (%)” value was 0% and 6% and the “Population Mitochondria Different-Phenotype (%)” value was 0% and 3%. For the same compound, the “Population Mitotic Cells (%)” value was 36% and 66%, the “Population Normal (%)” value was 95% and 99% and the “Population Pyknosed Nuclei (%)” value was 8%. The “Total Cell Count” value was 141 and 104.
